The target of data set [1] is T1, Polyunsaturated fatty acid 5-lipoxygenase (Homo sapiens, UniProt P09917).
T1 sequence (P09917 whole entry): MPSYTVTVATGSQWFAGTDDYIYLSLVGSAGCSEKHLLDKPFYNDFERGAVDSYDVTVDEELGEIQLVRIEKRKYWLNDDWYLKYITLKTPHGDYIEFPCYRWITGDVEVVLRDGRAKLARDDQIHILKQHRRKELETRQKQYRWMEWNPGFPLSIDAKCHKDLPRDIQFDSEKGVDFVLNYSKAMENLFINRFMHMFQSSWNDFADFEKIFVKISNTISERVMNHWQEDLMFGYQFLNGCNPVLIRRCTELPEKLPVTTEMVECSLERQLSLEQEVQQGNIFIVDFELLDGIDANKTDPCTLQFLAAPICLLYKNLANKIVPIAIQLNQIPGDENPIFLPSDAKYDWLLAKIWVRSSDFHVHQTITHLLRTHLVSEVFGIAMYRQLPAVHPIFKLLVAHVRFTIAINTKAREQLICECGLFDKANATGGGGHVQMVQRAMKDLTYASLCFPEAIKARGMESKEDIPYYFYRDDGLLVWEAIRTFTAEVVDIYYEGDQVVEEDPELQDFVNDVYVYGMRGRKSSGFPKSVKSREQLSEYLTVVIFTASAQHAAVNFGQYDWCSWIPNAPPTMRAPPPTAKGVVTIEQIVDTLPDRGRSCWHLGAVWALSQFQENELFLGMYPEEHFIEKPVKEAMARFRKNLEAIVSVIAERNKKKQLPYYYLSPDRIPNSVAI
The experiment in a line: Inhibition of recombinant human 5LOX expressed in baculovirus infected Sf insect cells using linoleic acid as substrate preincubated for 5 mins followed by substrate addition.

A short description of data set [2]: Acute toxicity in Swiss albino mouse assessed as mortality at 1000 mg/kg, ip administered as single dose measured after 24 hrs. The data set is classed as organism-based. The note with it: in vivo. An outline of the steps:
(§1)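 Swiss albino mice of either sex (30-35 g), housed at 22-25 °C with 12 h light/dark and free food and water. Single i.p. dose; the saline control got 10 mL/kg. Deaths were counted 24 h after dosing. Dose table lists groups of 8 male and 8 female mice given 5 to 2000 mg/kg.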

Data set [3] in a line: Acute toxicity in ip dosed Swiss albino mouse assessed as mortality administered as single dose. The data set is classed as organism-based. The note with it: in vivo. Put shortly:
as §1

Data set [4] is described as follows: Acute toxicity in Swiss albino mouse assessed as change in clinical sign of mucus membrane at 1000 mg/kg, ip administered as single dose measured after 4 hrs. The data set is classed as organism-based. The conditions noted are these: in vivo. Put shortly: (§2)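 Swiss albino mice of either sex (30-35 g), kept at 22-25 °C on a 12 h light/dark cycle with free food and water. Single i.p. dose; controls received normal saline 10 mL/kg. Animals were watched at random for allergic or abnormal behavioural signs during the first 4 h.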

The nature of data set [5]: Acute toxicity in Swiss albino mouse assessed as clinical changes in skin at 1000 mg/kg, ip administered as single dose measured after 4 hrs. The conditions noted are these: in vivo. The data set is classed as organism-based. An outline of the steps:
as §2

A short description of data set [6]: Acute toxicity in Swiss albino mouse assessed as clinical changes in fur at 1000 mg/kg, ip administered as single dose measured after 4 hrs. The data set is classed as organism-based. The note with it: in vivo. Put shortly: as §2
Data set [7] is described as follows: Acute toxicity in Swiss albino mouse assessed as clinical changes in respiratory rate at 1000 mg/kg, ip administered as single dose measured after 4 hrs. The data set is classed as organism-based. The note with it: in vivo. An outline of the steps:
as §2

A short description of data set [8]: Acute toxicity in Swiss albino mouse assessed as clinical changes in piloerection at 1000 mg/kg, ip administered as single dose measured after 4 hrs. The class given is organism-based. The note with it: in vivo. Put shortly:
as §2

Data set [9] can be described thus: Acute toxicity in Swiss albino mouse assessed as clinical changes in perspiration at 1000 mg/kg, ip administered as single dose measured after 4 hrs. The data set is classed as organism-based. The note with it: in vivo. An outline of the steps: as §2
Data set [10] in a line: Acute toxicity in Swiss albino mouse assessed as clinical changes in urinary incontinence at 1000 mg/kg, ip administered as single dose measured after 4 hrs. The data set is classed as organism-based. The note with it: in vivo. An outline of the steps: as §2
A short description of data set [11]: Acute toxicity in Swiss albino mouse assessed as changes in circulatory signs at 1000 mg/kg, ip administered as single dose measured after 4 hrs. The data set is classed as organism-based. The note with it: in vivo. Put shortly: as §2
Data set [12] is described as follows: Acute toxicity in Swiss albino mouse assessed as changes in central nervous system at 1000 mg/kg, ip administered as single dose measured after 4 hrs. The data set is classed as organism-based. The conditions noted are these: in vivo. An outline of the steps: as §2
The nature of data set [13]: Acute toxicity in Swiss albino mouse assessed as convulsion at 1000 mg/kg, ip administered as single dose measured after 4 hrs. The data set is classed as organism-based. The conditions noted are these: in vivo. Put shortly: as §2
For data set [14], the system named is Mus musculus. Briefly: Antiinflammatory activity against carrageenan-induced paw edema in Swiss mouse assessed as inhibition of paw edema at 50 mg/kg administered 30 mins prior to carrageenan challenge and measured after 1 hr by […]-method (reference value: 7.66 +/- 3.753%). The data set is classed as functional. The conditions noted are these: 1.5 h, time 90 min.

The subject of data set [15] is Mus musculus. Briefly: Antiinflammatory activity against carrageenan-induced paw edema in Swiss mouse assessed as inhibition of paw edema at 100 mg/kg administered 30 mins prior to carrageenan challenge and measured after 1 hr by […]-method (reference value: 7.66 +/- 3.753%). The class given is functional. The conditions noted are these: 1.5 h, time 90 min. (In the carrageenan paw model, swelling and tenderness develop within hours.)

Data set [16] has as its system Mus musculus. Briefly: Antiinflammatory activity against carrageenan-induced paw edema in Swiss mouse assessed as inhibition of paw edema at 50 mg/kg administered 30 mins prior to carrageenan challenge and measured after 2 hrs by […]-method (reference value: 7.39 +/- 2.475%). The data set is classed as functional. The conditions noted are these: time 2.5 hrs.

Data set [17] relates to Mus musculus. Briefly: Antiinflammatory activity against carrageenan-induced paw edema in Swiss mouse assessed as inhibition of paw edema at 100 mg/kg administered 30 mins prior to carrageenan challenge and measured after 2 hrs by […]-method (reference value: 7.39 +/- 2.475%). The class given is functional. The note with it: time 2.5 hrs.
Data set [18] has as its system Mus musculus. The experiment in a line: Antiinflammatory activity against carrageenan-induced paw edema in Swiss mouse assessed as inhibition of paw edema at 25 mg/kg administered 30 mins prior to carrageenan challenge and measured after 4 hrs by […]-method (reference value: 14.46 +/- 1.568%). The class given is functional. The conditions noted are these: time 4.5 hrs.

Data set [19] concerns Mus musculus. The experiment in a line: Antiinflammatory activity against carrageenan-induced paw edema in Swiss mouse assessed as inhibition of paw edema at 50 mg/kg administered 30 mins prior to carrageenan challenge and measured after 4 hrs by […]-method (reference value: 14.46 +/- 1.568%). The note with it: time 4.5 hrs. The data set is classed as functional.

The test system of data set [20] is Mus musculus. Briefly: Antiinflammatory activity against carrageenan-induced paw edema in Swiss mouse assessed as inhibition of paw edema at 100 mg/kg administered 30 mins prior to carrageenan challenge and measured after 4 hrs by […]-method (reference value: 14.46 +/- 1.568%). The data set is classed as functional. The note with it: time 4.5 hrs.

For data set [21], the system named is Mus musculus. Briefly: Antiinflammatory activity against carrageenan-induced paw edema in Swiss mouse assessed as inhibition of paw edema at 25 mg/kg administered 30 mins prior to carrageenan challenge and measured after 5 hrs by […]-method (reference value: 7.31 +/- 3.204%). The class given is functional. The conditions noted are these: time 5.5 hrs.

Data set [22] relates to Mus musculus. Briefly: Antiinflammatory activity in bradykinin-induced paw edema in Balb/c mouse assessed as inhibition of paw edema at 100 mg/kg, ip administered 1 hr prior to bradykinin challenge and measured after 3 hrs relative to control. The class given is functional. The note with it: time 4 hrs. An outline of the steps: (§3)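 BALB/c mice of either sex (30–35 g), 8 per group, dosed i.p. with 10% DMSO, reference drug or compound (100 mg/kg). After 1 h, subplantar irritant: PGE2 0.01 µg/ml, bradykinin 20 µg/ml, histamine 0.1 ml of 1 mg/ml, or leukotriene 10 µg/ml.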

In data set [23] the test system is Mus musculus. Briefly: Antiinflammatory activity in ip dosed leukotriene-induced paw edema in Balb/c mouse assessed as inhibition of paw edema administered 1 hr prior to leukotriene challenge and measured up to 5 hrs. The data set is classed as functional, organism-based. The conditions noted are these: time 2-6 hrs. An outline of the steps: as §3

The text below walks through data of ChEMBL document CHEMBL4715833, “Design, synthesis, in-vitro, in-vivo and in-silico studies of pyrrolidine-2,5-dione derivatives as multitarget anti-inflammatory agents” (Eur J Med Chem, 2020).

One may read the IC50 as the midpoint of a concentration-inhibition curve. Usually LD50 stands for the dose expected to kill half of the subjects tested. For orientation: inhibition in vivo means the change of the read-out against control, counted positive when it falls. `O=C1CCCCC1C1CC(=O)N(Cc2ccccc2)C1=O` (stereo unspecified): in [1], the half-inhibitory concentration (IC50) amounted to 36 µM. Also, the Activity result in [2], in data set [4], in [5], in [6], in data set [7] and in data set [8] was “Non-Toxic” each time. Also, the Activity entry in data set [9], in data set [10], in data set [11], in data set [12] and in data set [13] was “Non-Toxic” in each case. In addition, the median lethal dose (LD50) in data set [3] was determined as 1000 mg/kg. Further, the values for the inhibition in vivo at 50 mg/kg in the data set with Mus musculus [14], in the data set with Mus musculus [16] and in the data set on Mus musculus [19] were 34.5%, 37.4% and 44.5%, respectively. Moreover, the inhibition in vivo at 100 mg/kg came to 44.7% in the data set with Mus musculus [15], 49.6% in the data set on Mus musculus [17], 49.7% with Mus musculus [20] and 12.4% with Mus musculus [22]. In addition, the inhibition in vivo at 25 mg/kg in the data set with Mus musculus [18] stood at 27.8%; with Mus musculus [21], 23.4%. Further, in the data set on Mus musculus [23], the inhibition entry was “Dose-dependent effect”.

For `Cc1ccc(C(=O)CC2CC(=O)N(c3ccc(S(N)(=O)=O)cc3)C2=O)cc1` (stereo unspecified), in [1], the 50% inhibitory concentration (IC50) is 0.86 µM. For the same compound, the Activity result in data set [2], in data set [4], in [5], in data set [6], in data set [7] and in [8] was “Non-Toxic” in each case. Also, the Activity entry in data set [9], in data set [10], in data set [11], in [12] and in data set [13] was “Non-Toxic” in each case. Further, the LD50 in data set [3] was 1000 mg/kg. Also, the values for the inhibition in vivo at 50 mg/kg in the data set with Mus musculus [14], in the data set on Mus musculus [16] and with Mus musculus [19] were 51.5%, 57.3% and 57.3%, respectively. For the same compound, the inhibition in vivo at 100 mg/kg was found to be 55.2% in the data set on Mus musculus [15], 63.8% with Mus musculus [17], 66.1% with Mus musculus [20] and 27.1% in the data set on Mus musculus [22]. Moreover, the figures for the inhibition in vivo at 25 mg/kg in the data set with Mus musculus [18] and in the data set on Mus musculus [21] were 54.2% and 56.6%, respectively. Besides, the inhibition entry with Mus musculus [23] is “Dose-dependent effect”.
